The source made the active and inactive calls. No cut-off for these calls is given here.
How the values were obtained:
[1] = target: Serine/threonine-protein kinase B-raf (Homo sapiens, UniProt P15056, V600E); experiment: Inhibition of BRAF V600E mutant (unknown origin) after 1 to 1.5 hrs by FRET-based Z'-Lyte assay
How it was run: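 Z′-Lyte FRET cascade assay in 10 μL. Incubated 1 h at room temperature, then development reagent 1 h, then stop reagent. Controls: phospho-peptide, no ATP, and 4% DMSO solution. Means of 2 independent experiments.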

SK-MEL-28 = experiment: cells; assay type: functional, cell-based; conditions: Homo sapiens, SK-MEL-28, 68 h
cells = assay type: functional; conditions: Homo sapiens, 68 h
[2] = target: T1, Epidermal growth factor receptor (Homo sapiens, UniProt P00533); experiment: Inhibition of EGFR (unknown origin) after 1 to 1.5 hrs by FRET-based Z'-Lyte assay
COLO 205 = experiment: Antiproliferative activity against human COLO205 cells harboring BRAF V600E mutant and EGFR after 68 hrs by MTS assay; assay type: functional, cell-based; conditions: COLO 205, 68 h
HCT-116 = experiment: Antiproliferative activity against human HCT116 cells harboring wild-type BRAF and EGFR after 68 hrs […]; assay type: functional, cell-based; conditions: HCT-116, 68 h
WiDr [3] = experiment: Antiproliferative activity against human WiDr cells harboring BRAF V600E mutant and EGFR after 68 hrs […]; assay type: functional, cell-based
LoVo = experiment: Antiproliferative activity against human LoVo cells harboring wild-type BRAF after 68 hrs by […]; assay type: functional, cell-based
HT-29 [4] = experiment: Antiproliferative activity against human HT-29 cells harboring BRAF V600E mutant and EGFR after 68 hrs […]; assay type: functional, cell-based; conditions: HT-29, 68 h
Homo sapiens [5] = species on record: Homo sapiens; experiment: Inhibition of MAPK-mediated ERK phosphorylation at Thr202/Tyr204 in human SK-MEL-28-PR30 cells at 1 uM after 24 hrs by Western blotting analysis; assay type: cell-based
How it was run: (§1)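 Time-course western blot with treatment at 1.0 μM. SK-MEL-28-PR30 or WiDr cells exposed for 2, 24 and 48 h. RIPA lysates quantified by BCA, equal protein blotted on PVDF, and probed for phospho-ERK (T202/Y204), total ERK and GAPDH.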

Homo sapiens [6] = species on record: Homo sapiens; experiment: Inhibition of MAPK-mediated ERK phosphorylation at Thr202/Tyr204 in human SK-MEL-28-PR30 cells at 1 uM after 48 hrs by Western blotting analysis; assay type: cell-based; how it was run: as §1
[7] = target: Receptor tyrosine-protein kinase erbB-2 (Homo sapiens) (UniProt P04626); experiment: Inhibition of ERBB2 (unknown origin) at 1 uM by KINOMEscan assay
How it was run: (§2)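 KINOMEscan binding screen across a panel of 456 kinases (including 395 distinct wild-type kinases), with test compound at 1.0 μM.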

[8] = target: Receptor tyrosine-protein kinase erbB-4 (Homo sapiens) (UniProt Q15303); experiment: Inhibition of ERBB4 (unknown origin) at 1 uM by KINOMEscan assay; how it was run: as §2
[9] = target: Platelet-derived growth factor receptor beta (Homo sapiens) (UniProt P09619); experiment: Inhibition of PDGFRbeta (unknown origin) at 1 uM by KINOMEscan assay; how it was run: as §2
Homo sapiens [10] = species on record: Homo sapiens; experiment: Effect on total EGFR protein level in human SK-MEL-28-PR30 cells after 2 hrs by Western blotting analysis; assay type: functional, cell-based
How it was run: (§3)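 1 × 10⁶ cells seeded overnight in 6-cm dishes, then treated 2 h with 3, 1 or 0.3 μM in fresh medium; 1‰ DMSO as control. RIPA lysates, protein quantified by BCA, equal loads run on PVDF blots. Blocked 1 h at room temperature, then probed for EGFR, phospho-EGFR (Tyr1068), ERK, phospho-ERK (T202/Y204) and GAPDH.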

A-375 = experiment: Inhibition of MAPK-mediated ERK phosphorylation at Thr202/Tyr204 in human A375 cells after 2 hrs by Western blotting analysis; assay type: cell-based; how it was run: as §3
WiDr [11] = experiment: Inhibition of MAPK-mediated ERK phosphorylation at Thr202/Tyr204 in human WiDr cells at 1 uM after 2 to 48 hrs by Western blotting analysis; assay type: cell-based; how it was run: as §1
WiDr [12] = experiment: Inhibition of MAPK-mediated ERK phosphorylation at Thr202/Tyr204 in human WiDr cells after 2 hrs by Western blotting analysis; assay type: cell-based; how it was run: as §3
Homo sapiens [13] = species on record: Homo sapiens; experiment: Inhibition of MAPK-mediated ERK phosphorylation at Thr202/Tyr204 in human SK-MEL-28-PR30 cells after 2 hrs by Western blotting analysis; assay type: cell-based; how it was run: as §3
[14] = target: T1, Epidermal growth factor receptor; experiment: Inhibition of EGFR phosphorylation at Tyr1068 in human WiDr cells after 2 hrs by Western blotting analysis; assay type: cell-based; how it was run: as §3
[15] = target: T1, Epidermal growth factor receptor; experiment: Inhibition of EGFR phosphorylation at Tyr1068 in human HT-29 cells after 2 hrs by Western blotting analysis; assay type: cell-based; how it was run: as §3
HT-29 [16] = experiment: Inhibition of MAPK-mediated ERK phosphorylation at Thr202/Tyr204 in human HT-29 cells after 2 hrs by Western blotting analysis; assay type: cell-based; how it was run: as §3
Homo sapiens [17] = species on record: Homo sapiens; experiment: Effect on total ERK protein level in human SK-MEL-28-PR30 cells after 2 hrs by Western blotting analysis; assay type: functional, cell-based; how it was run: as §3
[18] = target: T1, Epidermal growth factor receptor; experiment: Inhibition of EGFR phosphorylation at Tyr1068 in human SK-MEL-28-PR30 cells after 2 hrs by Western blotting analysis; assay type: cell-based; how it was run: as §3
[19] = target: T1, Epidermal growth factor receptor; experiment: Inhibition of EGFR phosphorylation at Tyr1068 in human A375 cells after 2 hrs by Western blotting analysis; assay type: cell-based; conditions: A-375; how it was run: as §3

Serine/threonine-protein kinase B-raf, sequence (P15056 2-766 V600E limits assumed): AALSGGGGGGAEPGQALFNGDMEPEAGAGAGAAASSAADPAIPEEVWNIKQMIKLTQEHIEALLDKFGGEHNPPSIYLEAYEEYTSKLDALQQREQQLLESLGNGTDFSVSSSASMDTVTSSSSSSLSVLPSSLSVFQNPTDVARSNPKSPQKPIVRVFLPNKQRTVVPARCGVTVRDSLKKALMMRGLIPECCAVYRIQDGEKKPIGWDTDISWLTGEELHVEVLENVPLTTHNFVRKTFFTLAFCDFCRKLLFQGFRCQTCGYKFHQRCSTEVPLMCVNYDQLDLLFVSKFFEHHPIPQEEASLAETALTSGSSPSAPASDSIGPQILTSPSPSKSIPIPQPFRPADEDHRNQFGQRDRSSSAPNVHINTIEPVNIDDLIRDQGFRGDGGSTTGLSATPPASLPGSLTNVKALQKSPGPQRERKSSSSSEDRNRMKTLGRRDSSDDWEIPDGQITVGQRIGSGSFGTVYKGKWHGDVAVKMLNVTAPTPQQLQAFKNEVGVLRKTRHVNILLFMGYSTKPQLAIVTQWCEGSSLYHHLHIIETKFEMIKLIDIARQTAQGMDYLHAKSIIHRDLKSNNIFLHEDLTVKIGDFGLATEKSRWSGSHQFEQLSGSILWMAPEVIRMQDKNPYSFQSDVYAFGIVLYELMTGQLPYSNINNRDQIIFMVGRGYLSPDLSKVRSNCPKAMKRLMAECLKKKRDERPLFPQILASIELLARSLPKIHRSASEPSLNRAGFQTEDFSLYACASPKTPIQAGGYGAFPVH
T1 sequence (P00533 whole entry): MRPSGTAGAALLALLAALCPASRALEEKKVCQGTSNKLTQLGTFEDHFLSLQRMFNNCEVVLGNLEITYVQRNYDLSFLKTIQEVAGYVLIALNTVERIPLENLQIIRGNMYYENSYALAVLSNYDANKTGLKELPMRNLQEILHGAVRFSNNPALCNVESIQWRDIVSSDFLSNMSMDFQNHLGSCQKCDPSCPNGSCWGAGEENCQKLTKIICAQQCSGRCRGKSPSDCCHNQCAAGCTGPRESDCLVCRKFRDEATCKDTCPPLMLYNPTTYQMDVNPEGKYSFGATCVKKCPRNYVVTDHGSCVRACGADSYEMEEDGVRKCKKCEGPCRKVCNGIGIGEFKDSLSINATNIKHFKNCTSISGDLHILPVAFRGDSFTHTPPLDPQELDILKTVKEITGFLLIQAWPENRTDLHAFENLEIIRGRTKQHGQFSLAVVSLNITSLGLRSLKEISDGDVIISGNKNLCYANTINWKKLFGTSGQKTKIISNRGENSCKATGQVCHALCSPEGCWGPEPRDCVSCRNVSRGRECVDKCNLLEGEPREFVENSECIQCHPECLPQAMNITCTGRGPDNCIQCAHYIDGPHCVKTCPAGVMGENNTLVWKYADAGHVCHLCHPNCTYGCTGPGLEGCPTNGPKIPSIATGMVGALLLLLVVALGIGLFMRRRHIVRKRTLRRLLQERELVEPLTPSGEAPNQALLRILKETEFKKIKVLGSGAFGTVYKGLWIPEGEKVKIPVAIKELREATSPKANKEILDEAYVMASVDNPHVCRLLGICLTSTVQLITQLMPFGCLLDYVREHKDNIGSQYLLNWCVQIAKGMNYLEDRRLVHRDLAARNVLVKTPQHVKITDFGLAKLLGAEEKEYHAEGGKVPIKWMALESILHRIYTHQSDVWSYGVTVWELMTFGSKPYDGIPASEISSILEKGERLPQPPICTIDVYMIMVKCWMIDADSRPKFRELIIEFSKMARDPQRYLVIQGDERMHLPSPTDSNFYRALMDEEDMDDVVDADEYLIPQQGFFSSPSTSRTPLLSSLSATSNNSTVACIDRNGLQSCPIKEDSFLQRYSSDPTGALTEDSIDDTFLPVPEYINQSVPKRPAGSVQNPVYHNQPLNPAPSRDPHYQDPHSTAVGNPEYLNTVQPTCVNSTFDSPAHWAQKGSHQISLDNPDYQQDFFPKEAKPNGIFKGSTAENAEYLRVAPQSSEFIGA
Platelet-derived growth factor receptor beta (Homo sapiens), sequence (P09619 whole entry): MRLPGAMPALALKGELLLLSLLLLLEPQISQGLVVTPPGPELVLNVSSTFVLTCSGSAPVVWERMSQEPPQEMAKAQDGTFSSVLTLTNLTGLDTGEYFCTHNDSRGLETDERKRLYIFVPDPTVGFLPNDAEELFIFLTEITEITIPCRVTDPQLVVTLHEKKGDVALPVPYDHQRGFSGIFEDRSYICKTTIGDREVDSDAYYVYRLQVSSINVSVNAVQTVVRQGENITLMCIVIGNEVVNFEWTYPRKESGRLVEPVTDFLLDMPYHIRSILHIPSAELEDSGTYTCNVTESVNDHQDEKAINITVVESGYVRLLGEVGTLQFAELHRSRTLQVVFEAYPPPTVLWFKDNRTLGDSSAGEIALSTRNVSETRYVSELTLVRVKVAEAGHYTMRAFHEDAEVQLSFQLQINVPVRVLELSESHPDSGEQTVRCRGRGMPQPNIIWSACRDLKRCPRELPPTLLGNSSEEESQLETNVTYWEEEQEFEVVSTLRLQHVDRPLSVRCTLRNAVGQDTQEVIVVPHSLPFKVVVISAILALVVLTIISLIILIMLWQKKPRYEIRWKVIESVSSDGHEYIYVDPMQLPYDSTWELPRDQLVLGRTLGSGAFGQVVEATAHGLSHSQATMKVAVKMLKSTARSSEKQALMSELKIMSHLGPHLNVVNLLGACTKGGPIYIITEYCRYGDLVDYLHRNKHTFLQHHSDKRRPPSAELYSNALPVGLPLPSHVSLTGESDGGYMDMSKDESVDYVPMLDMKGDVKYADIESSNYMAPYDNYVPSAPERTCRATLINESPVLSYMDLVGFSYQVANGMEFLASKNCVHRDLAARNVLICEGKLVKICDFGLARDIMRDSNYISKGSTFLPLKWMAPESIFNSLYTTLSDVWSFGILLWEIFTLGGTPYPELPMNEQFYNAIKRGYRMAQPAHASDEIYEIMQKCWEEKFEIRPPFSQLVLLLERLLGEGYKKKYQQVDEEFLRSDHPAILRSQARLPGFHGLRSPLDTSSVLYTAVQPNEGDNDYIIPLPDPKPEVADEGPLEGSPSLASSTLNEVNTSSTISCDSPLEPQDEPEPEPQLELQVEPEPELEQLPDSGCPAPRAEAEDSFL
Receptor tyrosine-protein kinase erbB-4 (Homo sapiens), sequence (Q15303 whole entry): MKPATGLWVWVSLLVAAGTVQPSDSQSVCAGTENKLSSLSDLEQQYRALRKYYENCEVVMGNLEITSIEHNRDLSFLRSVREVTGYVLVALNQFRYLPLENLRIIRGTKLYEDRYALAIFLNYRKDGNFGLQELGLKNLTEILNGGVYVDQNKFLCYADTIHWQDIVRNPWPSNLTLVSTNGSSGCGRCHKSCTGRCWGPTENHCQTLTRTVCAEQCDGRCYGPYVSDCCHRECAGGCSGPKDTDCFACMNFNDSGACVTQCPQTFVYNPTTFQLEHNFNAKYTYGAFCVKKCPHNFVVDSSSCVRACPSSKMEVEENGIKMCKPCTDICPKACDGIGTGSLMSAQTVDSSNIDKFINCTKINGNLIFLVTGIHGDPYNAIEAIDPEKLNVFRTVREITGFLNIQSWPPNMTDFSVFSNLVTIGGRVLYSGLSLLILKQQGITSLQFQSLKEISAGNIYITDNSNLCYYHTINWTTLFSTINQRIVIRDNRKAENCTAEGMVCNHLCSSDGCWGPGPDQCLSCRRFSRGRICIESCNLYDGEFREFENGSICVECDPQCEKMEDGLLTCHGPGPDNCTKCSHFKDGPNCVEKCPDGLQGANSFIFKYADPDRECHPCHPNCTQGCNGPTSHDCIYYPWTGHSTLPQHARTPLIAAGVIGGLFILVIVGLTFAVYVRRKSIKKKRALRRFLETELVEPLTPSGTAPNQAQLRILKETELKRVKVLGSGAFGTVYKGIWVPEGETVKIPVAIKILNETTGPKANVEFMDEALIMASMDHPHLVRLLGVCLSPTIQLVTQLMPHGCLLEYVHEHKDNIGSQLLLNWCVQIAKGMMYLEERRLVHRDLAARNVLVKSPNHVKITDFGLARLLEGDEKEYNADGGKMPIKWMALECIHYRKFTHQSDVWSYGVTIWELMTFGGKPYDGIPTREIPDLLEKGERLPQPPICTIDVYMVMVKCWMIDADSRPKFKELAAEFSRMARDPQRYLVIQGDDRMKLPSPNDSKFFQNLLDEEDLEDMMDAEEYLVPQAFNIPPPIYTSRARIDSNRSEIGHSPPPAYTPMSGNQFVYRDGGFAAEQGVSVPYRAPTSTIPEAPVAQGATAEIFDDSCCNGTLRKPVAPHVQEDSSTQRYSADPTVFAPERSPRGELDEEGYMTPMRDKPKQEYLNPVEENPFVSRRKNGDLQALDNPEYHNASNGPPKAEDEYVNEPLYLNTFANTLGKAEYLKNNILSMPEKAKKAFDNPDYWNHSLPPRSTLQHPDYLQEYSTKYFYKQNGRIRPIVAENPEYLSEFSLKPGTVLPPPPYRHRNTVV

| Compound | IC50 [1] | IC50 (SK-MEL-28) | IC50 (cells) | IC50 [2] | further results |
| --- | --- | --- | --- | --- | --- |
| Cc1ccc(C(=O)Nc2ccc(CN3CCN(C)CC3)c(C(F)(F)F)c2)cc1NC(=O)c1cnc(N(C)C)nc1 | 300 nM | 6960 nM | 2490 nM | 5540 nM |  |
| Cc1ccc(C(=O)Nc2ccc(CN3CCN(C)CC3)c(C(F)(F)F)c2)cc1NC(=O)c1ccncc1 | 110 nM | > 20000 nM | > 20000 nM | > 10000 nM |  |
| Cc1ccc(C(=O)Nc2ccc(CN3CCN(C)CC3)c(C(F)(F)F)c2)cc1NC(=O)c1cnc2[nH]ncc2c1 | 48 nM | 540 nM | 780 nM | 30 nM | IC50 (COLO 205): 360 nM; IC50 (HCT-116): 1380 nM; IC50 (WiDr [3]): 1350 nM; IC50 (LoVo): 480 nM; IC50 (HT-29 [4]): 780 nM |
| Cc1ccc(C(=O)Nc2ccc(CN3CCN(C)CC3)c(C(F)(F)F)c2)cc1NC(=O)c1ccccn1 | 573 nM | > 20000 nM | 10700 nM |  |  |
| CCc1ccc(C(=O)Nc2ccc(CN3CCN(C)CC3)c(C(F)(F)F)c2)cc1NC(=O)c1cnc2[nH]ccc2c1 | 360 nM | 910 nM | 490 nM | 99 nM |  |
| CCCS(=O)(=O)Nc1ccc(F)c(C(=O)c2c[nH]c3ncc(-c4ccc(Cl)cc4)cc23)c1F [VEMURAFENIB] |  | 480 nM | > 20000 nM |  | inhibition (Homo sapiens [5]): inactive; inhibition (Homo sapiens [6]): inactive |
| Cc1ccc(C(=O)Nc2ccc(CN3CCN(C)CC3)c(C(F)(F)F)c2)cc1NC(=O)c1cnc(NC(C)C)nc1 | 340 nM | 1730 nM | 860 nM | 43 nM |  |
| CCNc1ncc(C(=O)Nc2cc(C(=O)Nc3ccc(CN4CCN(C)CC4)c(C(F)(F)F)c3)ccc2C)cn1 | 510 nM | 1090 nM | 2400 nM | 130 nM |  |
| CN1CCN(Cc2ccc(NC(=O)c3cccc(NC(=O)c4cnc5[nH]ccc5c4)c3)cc2C(F)(F)F)CC1 | 48 nM | 1070 nM | 1730 nM | 680 nM |  |
| Cc1ccc(C(=O)Nc2ccc(CN3CCN(C)CC3)c(C(F)(F)F)c2)cc1NC(=O)c1cnc(Nc2ccccc2)nc1 | 210 nM | 1700 nM | 900 nM | 6 nM |  |
| Cc1ccc(C(=O)Nc2ccc(CN3CCN(C)CC3)c(C(F)(F)F)c2)cc1NC(=O)c1cccnc1 | 551 nM | 14000 nM | > 20000 nM | 550 nM |  |
| Cc1ccc(C(=O)Nc2ccc(CN3CCN(C)CC3)c(C(F)(F)F)c2)cc1NC(=O)c1ccccc1 | 240 nM | 6910 nM | 5030 nM | > 10000 nM |  |
| Cc1ccc(C(=O)Nc2ccc(CN3CCN(C)CC3)c(C(F)(F)F)c2)cc1NC(=O)c1cnccn1 | 280 nM | > 20000 nM | > 20000 nM | 3900 nM |  |
| Cc1ccc(C(=O)Nc2ccc(CN3CCN(C)CC3)c(C(F)(F)F)c2)cc1NC(=O)c1cnc(N)nc1 | 410 nM | 1840 nM | 1890 nM | 43 nM |  |
| Cc1ccc(C(=O)Nc2ccc(CN3CCN(C)CC3)c(C(F)(F)F)c2)cc1NC(=O)c1cnc2[nH]ccc2c1 | 51 nM | 130 nM | 450 nM | 8 nM | IC50 (COLO 205): 220 nM; IC50 (HCT-116): 1330 nM; inhibition [7]: Active; inhibition [8]: Active; inhibition [9]: Active; inhibition (Homo sapiens [10]): Dose-dependent effect; inhibition (A-375): Dose-dependent effect; inhibition (WiDr [11]): Active; inhibition (Homo sapiens [6]): Active; IC50 (WiDr [3]): 670 nM; inhibition (WiDr [12]): Dose-dependent effect; inhibition (Homo sapiens [13]): Dose-dependent effect; IC50 (LoVo): 170 nM; inhibition [14]: Dose-dependent effect; inhibition [15]: Dose-dependent effect; inhibition (HT-29 [16]): Dose-dependent effect; IC50 (HT-29 [4]): 480 nM; inhibition (Homo sapiens [17]): Dose-dependent effect; inhibition [18]: Dose-dependent effect; inhibition [19]: Dose-dependent effect |
| Cc1ccc(C(=O)Nc2ccc(CN3CCN(C)CC3)c(C(F)(F)F)c2)cc1NC(=O)c1cnc(NC2CCCCC2)nc1 | 37 nM | 2380 nM | 2730 nM | 47 nM |  |
| CC(C)c1ccc(C(=O)Nc2ccc(CN3CCN(C)CC3)c(C(F)(F)F)c2)cc1NC(=O)c1cnc2[nH]ccc2c1 | 290 nM | 2270 nM | 1900 nM | 160 nM |  |
| Cc1ccc(C(=O)Nc2ccc(CN3CCN(C)CC3)c(C(F)(F)F)c2)cc1NC(=O)c1cnc(NC2CC2)nc1 | 390 nM | 2960 nM | 1440 nM | 44 nM |  |
| Cc1ccc(C(=O)Nc2ccc(CN3CCN(C)CC3)c(C(F)(F)F)c2)cc1NC(=O)c1cncnc1 | 670 nM | > 20000 nM | > 20000 nM | 1920 nM |  |
| Cc1ccc(C(=O)Nc2ccc(CN3CCN(C)CC3)c(C(F)(F)F)c2)cc1NC(=O)c1cnc(NC2CCCC2)nc1 | 230 nM | 2040 nM | 1240 nM | 33 nM |  |
| Cc1ccc(C(=O)Nc2ccc(CN3CCN(C)CC3)c(C(F)(F)F)c2)cc1NC(=O)c1ccc2[nH]ccc2c1 | 220 nM | 4430 nM | 3040 nM | > 10000 nM |  |
| CNc1ncc(C(=O)Nc2cc(C(=O)Nc3ccc(CN4CCN(C)CC4)c(C(F)(F)F)c3)ccc2C)cn1 | 290 nM | > 20000 nM | 2750 nM | 120 nM |  |
| Cc1ccc(C(=O)Nc2ccc(CN3CCN(C)CC3)c(C(F)(F)F)c2)cc1NC(=O)c1ccc(O)nc1 | > 10000 nM | > 20000 nM | > 20000 nM | 1330 nM |  |

Source: ChEMBL document CHEMBL3233006 (J Med Chem, 2014)
